Data: the M2OR odorant receptor database

What was measured:
Details in all cases: stereoisomer not certain
OR10H4 (Homo sapiens) = target: T1, OR10H4 (Homo sapiens) (UniProt Q8NGA5)
T1 sequence (whole entry): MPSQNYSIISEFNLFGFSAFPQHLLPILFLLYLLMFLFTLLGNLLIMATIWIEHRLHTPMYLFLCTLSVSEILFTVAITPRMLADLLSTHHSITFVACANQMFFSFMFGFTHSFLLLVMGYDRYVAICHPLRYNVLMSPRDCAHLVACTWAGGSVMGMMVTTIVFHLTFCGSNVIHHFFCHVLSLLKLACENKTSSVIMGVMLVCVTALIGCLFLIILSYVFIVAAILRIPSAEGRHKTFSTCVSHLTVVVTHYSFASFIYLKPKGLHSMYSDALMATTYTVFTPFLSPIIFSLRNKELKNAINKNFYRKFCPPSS
How it was run: (§1)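 Each receptor–molecule pair is labelled responsive or non-responsive (inactive) according to whether the original authors judged the measured signal statistically different from baseline. The data were taken from the main text and supplementary material of published papers and checked for typos and inconsistencies. Assay methods differed by source, with transient luciferase assays in mammalian cell lines being common.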

OR10H5 (Homo sapiens) = target: T2, OR10H5 (Homo sapiens) (UniProt Q8NGA6)
T2 sequence (whole entry): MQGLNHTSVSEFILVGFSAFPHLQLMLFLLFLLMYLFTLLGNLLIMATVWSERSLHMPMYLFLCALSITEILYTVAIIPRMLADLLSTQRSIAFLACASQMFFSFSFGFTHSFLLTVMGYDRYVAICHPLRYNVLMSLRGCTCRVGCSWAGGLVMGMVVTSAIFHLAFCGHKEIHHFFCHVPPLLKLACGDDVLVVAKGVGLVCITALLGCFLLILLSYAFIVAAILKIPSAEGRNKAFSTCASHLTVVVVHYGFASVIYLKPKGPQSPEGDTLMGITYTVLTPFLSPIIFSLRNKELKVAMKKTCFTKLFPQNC
How it was run: as §1

OR10J1 (Homo sapiens) = target: T3, OR10J1 (Homo sapiens) (UniProt P30954)
T3 sequence (whole entry): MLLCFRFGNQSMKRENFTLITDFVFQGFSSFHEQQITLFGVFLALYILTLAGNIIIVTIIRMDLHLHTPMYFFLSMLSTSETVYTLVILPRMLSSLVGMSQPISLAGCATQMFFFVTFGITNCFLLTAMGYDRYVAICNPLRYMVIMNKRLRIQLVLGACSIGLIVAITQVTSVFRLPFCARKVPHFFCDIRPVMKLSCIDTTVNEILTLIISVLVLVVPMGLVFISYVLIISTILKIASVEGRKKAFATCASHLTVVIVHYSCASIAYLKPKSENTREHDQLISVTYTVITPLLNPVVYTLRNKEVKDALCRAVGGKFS
How it was run: as §1

OR10J3 (Homo sapiens) = target: T4, OR10J3 (Homo sapiens) (UniProt Q5JRS4)
T4 sequence (whole entry): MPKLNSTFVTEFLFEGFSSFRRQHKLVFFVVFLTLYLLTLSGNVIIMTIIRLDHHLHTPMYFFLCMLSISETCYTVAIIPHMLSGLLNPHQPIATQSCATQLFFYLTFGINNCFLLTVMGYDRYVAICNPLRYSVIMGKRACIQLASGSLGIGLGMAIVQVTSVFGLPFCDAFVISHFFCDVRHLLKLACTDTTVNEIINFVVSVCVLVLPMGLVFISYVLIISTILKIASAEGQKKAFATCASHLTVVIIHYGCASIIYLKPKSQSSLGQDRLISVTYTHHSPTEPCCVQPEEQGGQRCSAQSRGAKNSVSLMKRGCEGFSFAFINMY
How it was run: as §1

OR10J5 (Homo sapiens) = target: T5, OR10J5 (Homo sapiens) (UniProt Q8NHC4)
T5 sequence (whole entry): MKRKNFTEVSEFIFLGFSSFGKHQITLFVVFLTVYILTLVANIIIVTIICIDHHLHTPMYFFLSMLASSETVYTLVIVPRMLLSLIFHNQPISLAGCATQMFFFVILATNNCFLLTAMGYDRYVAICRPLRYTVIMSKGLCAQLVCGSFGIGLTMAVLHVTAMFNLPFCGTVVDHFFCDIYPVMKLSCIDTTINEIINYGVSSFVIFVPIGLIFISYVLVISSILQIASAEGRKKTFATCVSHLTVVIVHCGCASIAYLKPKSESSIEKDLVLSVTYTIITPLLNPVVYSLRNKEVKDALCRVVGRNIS
How it was run: as §1

OR10K1 (Homo sapiens) = target: T6, OR10K1 (Homo sapiens) (UniProt Q8NGX5)
T6 sequence (whole entry): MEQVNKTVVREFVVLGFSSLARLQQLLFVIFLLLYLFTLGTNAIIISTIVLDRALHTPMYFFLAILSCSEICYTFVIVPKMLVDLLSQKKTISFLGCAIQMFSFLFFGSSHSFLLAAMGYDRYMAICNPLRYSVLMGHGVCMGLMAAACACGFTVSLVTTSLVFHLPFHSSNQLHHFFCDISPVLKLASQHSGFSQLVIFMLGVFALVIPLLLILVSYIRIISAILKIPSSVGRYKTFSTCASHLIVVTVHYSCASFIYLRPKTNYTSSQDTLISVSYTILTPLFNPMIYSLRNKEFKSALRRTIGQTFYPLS
How it was run: as §1

OR10K2 (Homo sapiens) = target: T7, OR10K2 (Homo sapiens) (UniProt Q6IF99)
T7 sequence (whole entry): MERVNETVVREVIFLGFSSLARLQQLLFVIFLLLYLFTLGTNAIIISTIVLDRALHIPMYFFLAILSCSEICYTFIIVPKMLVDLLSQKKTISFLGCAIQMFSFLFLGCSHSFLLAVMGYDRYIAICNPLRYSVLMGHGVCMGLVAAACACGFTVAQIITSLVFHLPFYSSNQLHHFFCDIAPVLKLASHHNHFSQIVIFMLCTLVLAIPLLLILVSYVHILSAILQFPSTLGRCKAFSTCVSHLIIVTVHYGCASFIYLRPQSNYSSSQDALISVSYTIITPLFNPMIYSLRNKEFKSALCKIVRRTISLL
How it was run: as §1

OR10P1 (Homo sapiens) = target: T8, OR10P1 (Homo sapiens) (UniProt Q8NGE3)
T8 sequence (whole entry): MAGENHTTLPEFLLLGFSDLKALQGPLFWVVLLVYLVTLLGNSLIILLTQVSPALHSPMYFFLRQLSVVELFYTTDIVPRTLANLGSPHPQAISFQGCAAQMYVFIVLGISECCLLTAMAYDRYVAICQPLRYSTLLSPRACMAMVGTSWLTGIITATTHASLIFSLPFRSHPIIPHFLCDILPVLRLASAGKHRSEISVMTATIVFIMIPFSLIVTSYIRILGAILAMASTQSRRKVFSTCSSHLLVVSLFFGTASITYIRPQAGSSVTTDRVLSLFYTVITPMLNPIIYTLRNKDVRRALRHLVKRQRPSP
How it was run: as §1

OR10Q1 (Homo sapiens) = target: T9, OR10Q1 (Homo sapiens) (UniProt Q8NGQ4)
T9 sequence (whole entry): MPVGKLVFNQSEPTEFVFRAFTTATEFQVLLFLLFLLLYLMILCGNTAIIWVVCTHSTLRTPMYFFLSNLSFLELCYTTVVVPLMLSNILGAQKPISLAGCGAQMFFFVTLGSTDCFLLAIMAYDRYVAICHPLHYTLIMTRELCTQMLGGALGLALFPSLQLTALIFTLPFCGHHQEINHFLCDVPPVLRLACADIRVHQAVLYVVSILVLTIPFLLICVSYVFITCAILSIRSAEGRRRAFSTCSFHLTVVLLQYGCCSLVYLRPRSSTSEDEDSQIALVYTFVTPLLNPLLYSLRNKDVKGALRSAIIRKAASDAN
How it was run: as §1

Measured: odorant receptor agonist call

CCCCC(S)C(C)CO (centres undefined)
active: OR10J5 (Homo sapiens)
inactive: OR10H4 (Homo sapiens) | OR10H5 (Homo sapiens) | OR10J1 (Homo sapiens) | OR10J3 (Homo sapiens) | OR10K1 (Homo sapiens) | OR10K2 (Homo sapiens) | OR10P1 (Homo sapiens) | OR10Q1 (Homo sapiens)
